Each structure is given as a SMILES string. Activity calls are given as the source filed them. The calls are words filed in the database; no cut-off is given here.

In general, IC50 refers to the concentration needed to halve the response being measured.

The test system of one series is EMT6. Briefly: Cytotoxicity against mouse EMT6 cells after 72 hrs by crystal violet staining. In kind it is functional. Conditions: EMT6, 72 h, read-out: LD50 (the source's name).
Series [1] in a line: Cytotoxicity against mouse PancO2 cells after 72 hrs by crystal violet staining. It counts as functional. The conditions noted are these: read-out: LD50 (the source's name).
A short description of series [2]: Inhibition of human recombinant Trx1/TrxR assessed as reduction in number of free thiols from reduced insulin after 30 mins by insulin reduction assay. Put shortly:
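At least seven compound concentrations. Incubated 30 min at 37 °C, stopped with 8 mM DTNB in 8 M guanidine HCl, A412. IC50 from four-parameter logistic fit. Triplicates, mean ± SD, n ≥ 3.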

Series [3] is described as follows: Chemical stability of the compound. It counts as physicochemical.
The subject of a further series is K562. As to the kind of experiment: Cytotoxicity against human K562 cells after 72 hrs by MTT assay. It counts as functional. The conditions noted are these: K562, 72 h, read-out: LD50 (the source's name). Put shortly:
(§1)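 Suspension cells were grown in RPMI-1640 with 10% heat-inactivated FBS and exposed to compound for 72 h with DMSO ≤1%. MTT (5 mg/mL solution) was added for 4 h, then plates were centrifuged, cells lysed in DMSO and read at A570. Viability is % of solvent controls, background-corrected; n ≥ 3.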
A general note: Formazan colour is commonly taken as a measure of viable cells.

Series [4] relates to Raji. As to the kind of experiment: Cytotoxicity against human Raji cells after 72 hrs by MTT assay. Conditions: read-out: LD50 (the source's name). It counts as functional. Put shortly:
as §1

The next series concerns Ramos. As to the kind of experiment: Cytotoxicity against human Ramos cells after 72 hrs by MTT assay. In kind it is functional. Conditions: read-out: LD50 (the source's name). Put shortly: as §1
A short description of series [5]: Cytotoxicity against mouse B78 cells after 72 hrs by crystal violet staining. In kind it is functional. Conditions: B78, 72 h, read-out: LD50 (the source's name).
The test system of a further series is CT26. Briefly: Cytotoxicity against wild type mouse CT26 cells after 72 hrs by crystal violet staining. It counts as functional. The conditions noted are these: CT26, 72 h, read-out: LD50 (the source's name).
In another series the test system is T-24. Briefly: Cytotoxicity against human T24 cells after 72 hrs by crystal violet staining. In kind it is functional. The conditions noted are these: T-24, 72 h, read-out: LD50 (the source's name).
A short description of series [6]: Cytotoxicity against mouse bone marrow cells after 72 hrs by XTT assay. It counts as cell-based, Bone marrow cell. Conditions: read-out: LD50. Put shortly:
(§2)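 hPBMC were isolated from healthy donors on Histopaque 1077 and kept in RPMI. Bone marrow came from female BALB/c mice and was cultured in Iscove's medium with 10% FBS and 100 U IL-3. After compound exposure, cells got XTT at 0.3 mg/mL for 4 h, read at A490 against 690 nm. Viability is % of DMSO controls; n ≥ 3.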

Series [7] is described as follows: Cytotoxicity against mouse MEF cells. In kind it is cell-based. Conditions: read-out: LD50 (the source's name). Put shortly:
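Fibroblasts came from BALB/c embryos at E13.5 by 0.2% trypsin digestion at 37 °C for 10 min and were cultured in DMEM. Viability is % of solvent controls with DMSO ≤1%; n ≥ 3.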

A short description of series [8]: Cytotoxicity against human PBMC cells after 72 hrs by XTT assay. In kind it is cell-based. Conditions: read-out: LD50. Put shortly: as §2
Series [9] has as its system Raji. Briefly: Induction of Trx mRNA expression in human Raji cells at 5 to 10 uM after 4 to 24 hrs by RT-PCR analysis. In kind it is functional, cell-based.
The test system of series [10] is Raji. Briefly: Induction of Trx protein expression in human Raji cells at 10 to 20 uM after 4 to 8 hrs by Western blot analysis. In kind it is functional, cell-based. Put shortly:
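Raji cells exposed to compound for 4 and 8 h, washed and lysed in 0.1% NP40 with protease inhibitors. Equal protein (BCA) run on 15% SDS-PAGE and blotted to nitrocellulose, blocked in TBST with 5% BSA. Probed overnight with rabbit anti-thioredoxin and mouse anti-tubulin, then HRP secondaries for 45 min. ECL luminol/coumaric acid detection.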
(In general: A western blot detects proteins with antibodies after separation by electrophoresis.)

Series [11] deals with Mus musculus. As to the kind of experiment: Toxicity in mouse EMT6 cells allografted BALB/c mouse assessed as change in body weight at 14 mg/kg, ip qd for 7 days measured on day 5. It counts as organism-based. Also noted: dose 14 mg/kg, route intraperitoneal. The conditions noted are these: in vivo, 168 h. Put shortly:
(§3)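 BALB/c mice, 8−12 weeks old, inoculated sc with 3.5 × 10^5 EMT6 cells into the depilated right thigh. Intraperitoneal dosing in DMSO began on day 7, when tumors reached a longer diameter of 5−7 mm, and was given daily. Controls received ip DMSO. Tumor volume was followed by calipers as longer × shorter²/2. Survival and body weight were monitored.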

For series [12], the system named is Mus musculus. As to the kind of experiment: Toxicity in mouse EMT6 cells allografted BALB/c mouse assessed as mortality at 14 mg/kg, ip qd for 7 days measured on day 5. In kind it is organism-based. Also noted: dose 14 mg/kg, route intraperitoneal. Conditions: in vivo, 168 h. Put shortly:
as §3

Series [13] is described as follows: Solubility of the compound in biological media. In kind it is ADME.

For the compound `C=C(COS(=O)(=O)c1ccc(C)cc1)C(=O)N(Cc1ccccc1)[C@@H](CC(C)C)C(=O)NCC(=O)OCc1ccccc1`, the CC50 (with EMT6; in series [1]) was more than 50 µM in each case. Further, the IC50 in series [2] stood at 22.3 µM.
`Cc1ccc(S(=O)(=O)OCC(COS(=O)(=O)c2ccc(C)cc2)C(=O)N(Cc2ccccc2)[C@@H](CC(C)C)C(=O)NCC(=O)OCc2ccccc2)cc1`: the IC50 in series [2] was more than 50 µM.
Regarding `C=C(C)C(=O)N(Cc1ccccc1)[C@@H](CC(C)C)C(=O)NCC(=O)OCc1ccccc1`, the CC50 (in the series on EMT6; in series [1]) was more than 50 µM each time. For the same compound, in series [2], the IC50 is more than 50 µM.
Regarding `CC(C)C[C@@H](C(=O)NCC(=O)OCc1ccccc1)N(Cc1ccccc1)C(=O)C(CI)CI`, in [2], the IC50 is more than 50 µM.
Regarding `COC(=O)C(CBr)CBr`, the CC50 (in the series on EMT6; in series [1]) was more than 50 µM in each case. Besides, the IC50 in [2] came to 1.2 µM.
Take `C=C(CBr)C(=O)N[C@@H](CC(C)C)C(=O)NCC(=O)OCC`: the CC50 is more than 25 µM in the series on EMT6 and more than 50 µM in series [1]. The IC50 in [2] amounted to 2.4 µM.
For `C=C(CBr)C(=O)OC` [METHYL BROMOMETHYL ACRYLATE], the CC50 (in the series on EMT6; in [1]) was more than 50 µM throughout. In addition, the IC50 in series [2] stood at 0.44 µM.
As for `C=C(CBr)C(=O)N(Cc1ccccc1)[C@@H](CC(C)C)C(=O)NCC(=O)OCc1ccccc1`, the CC50 (with EMT6; in [1]) was more than 50 µM throughout. For the same compound, in series [2], the IC50 worked out at 10 µM.
Take `C=C(COC(=O)c1c(Cl)cccc1Cl)C(=O)OC`: the Stability entry in [3] was “Unstable”. Further, the CC50 (in the series on EMT6; in [1]) was more than 25 µM throughout. The IC50 in series [2] was 0.2 µM.
Consider `CCC(C)SSc1ncc[nH]1` (stereo unspecified) [PX-12], for which the CC50 stood at 5.5 µM with K562; 8.8 µM in the series on Raji [4]; 3.4 µM in the series on Ramos; 5 µM in [5]; 5.2 µM with CT26; 11.6 µM in the series on EMT6. For the same compound, the CC50 in series [1] came to 3.9 µM; in the series on T-24, 4.6 µM; in [7], 2.7 µM. Besides, in series [2], the IC50 came to 12.3 µM. Moreover, the CC50 at 72 h in series [6] is more than 12.5 µM; in [8], more than 25 µM. Moreover, the result in the series on Raji [9] and with Raji [10] was Active. Also, the Activity result in the series with Mus musculus [11] and in the series on Mus musculus [12] was “Toxic” each time.
Take `C=C(CI)C(=O)N(Cc1ccccc1)[C@@H](CC(C)C)C(=O)NCC(=O)OCc1ccccc1`: the CC50 (in the series on EMT6; in series [1]) was more than 50 µM each time. Besides, the IC50 in series [2] came out at 3.9 µM.
`C=C(COC(=O)c1c(Cl)cccc1Cl)C(=O)N[C@@H](CC(C)C)C(=O)NCC(=O)OCC`: the solubility entry in series [13] is listed as “Insoluble”. Also, the figures for the CC50 (in the series with EMT6; in [1]) were 5.5 µM and 3 µM, respectively. The IC50 in series [2] was 3 µM.
`CC(C)C[C@@H](C(=O)NCC(=O)OCc1ccccc1)N(Cc1ccccc1)C(=O)C(CBr)CBr`: in series [2], the half-inhibitory concentration (IC50) is more than 50 µM.
Consider `COC(=O)C(C)(CBr)CBr`, for which, in series [2], the IC50 was more than 50 µM.
In the case of `C=C(COC(=O)c1c(C(F)(F)F)cccc1C(F)(F)F)C(=O)OC`, the Stability entry in series [3] is “Unstable”. Besides, the CC50 (with EMT6; in [1]) was more than 25 µM throughout. Further, the IC50 in series [2] came to 0.4 µM.
On to `C=C(CBr)C(=O)N(Cc1ccc(OC)cc1OC)[C@@H](CC(C)C)C(=O)NCC(=O)OCC`, for which the CC50 (with EMT6; in [1]) was more than 50 µM each time. Moreover, the IC50 in [2] stood at 8.9 µM.

Values taken from ChEMBL document CHEMBL2010771, “Studies toward novel peptidomimetic inhibitors of thioredoxin-thioredoxin reductase system” (J Med Chem, 2012).
